Test system: U2OS
Experiment: Multiplex assay against U2OS
Format: toxicity, cell-based
Conditions: human
How it was run: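 Cells were classed with CellPathfinder machine-learning gating, first as Hoechst high-intensity objects or normal cells, then (normal cells) as healthy, pyknosed or fragmented nuclei, and finally (pyknosed cells) as mitotic or apoptotic. Staining of live cells at seeding used Hoechst33342, BioTracker Green Microtubule Cytoskeleton Dye, MitoTracker Red and Annexin V Alexa Fluor 680, with imaging on a CQ1 microscope at 37°C and 5% CO2 after compound addition. Tubulin, mitochondrial-mass and membrane-permeability phenotypes are per cents of healthy-nucleus cells.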

[1] = 12 h, 1 µM, compound concentration 1 uM, replicate 1
[2] = 12 h, 1 µM, compound concentration 1 uM, replicate 2
[3] = 12 h, 10 µM, compound concentration 10 uM, replicate 1
[4] = 12 h, 10 µM, compound concentration 10 uM, replicate 2
[5] = 24 h, 1 µM, compound concentration 1 uM, replicate 1
[6] = 24 h, 1 µM, compound concentration 1 uM, replicate 2
[7] = 24 h, 10 µM, compound concentration 10 uM, replicate 1
[8] = 24 h, 10 µM, compound concentration 10 uM, replicate 2
[9] = 48 h, 1 µM, compound concentration 1 uM, replicate 1
[10] = 48 h, 1 µM, compound concentration 1 uM, replicate 2
[11] = 48 h, 10 µM, compound concentration 10 uM, replicate 1
[12] = 48 h, 10 µM, compound concentration 10 uM, replicate 2

What does the source list for `Cl.N#Cc1ccc2[nH]cc(CCCCN3CCN(c4ccc5oc(C(N)=O)cc5c4)CC3)c2c1` [VILAZODONE HYDROCHLORIDE]?
Population Apoptotic (%) [1]: 42%; Population Fragmented Nuclei (%) [1]: 17%; Population Healthy Nuclei (%) [1]: 65%; Population Hoechst High Intensity Objects (%) [1]: 9%; Population Membrane Permeable-Phenotype (%) [1]: 4%; Population Mitochondria Different-Phenotype (%) [1]: 28%; Population Mitotic Cells (%) [1]: 57%; Population Normal (%) [1]: 90%; Population Pyknosed Nuclei (%) [1]: 17%; Population Tubulin-Different-Phenotype (%) [1]: 29%; Total Cell Count [1]: 129; Population Apoptotic (%) [2]: 27%; Population Fragmented Nuclei (%) [2]: 14%; Population Healthy Nuclei (%) [2]: 70%; Population Hoechst High Intensity Objects (%) [2]: 2%; Population Membrane Permeable-Phenotype (%) [2]: 6%; Population Mitochondria Different-Phenotype (%) [2]: 30%; Population Mitotic Cells (%) [2]: 72%; Population Normal (%) [2]: 97%; Population Pyknosed Nuclei (%) [2]: 15%; Population Tubulin-Different-Phenotype (%) [2]: 18%; Total Cell Count [2]: 50; Population Apoptotic (%) [3]: 39%; Population Fragmented Nuclei (%) [3]: 29%; Population Healthy Nuclei (%) [3]: 12%; Population Hoechst High Intensity Objects (%) [3]: 18%; Population Membrane Permeable-Phenotype (%) [3]: 42%; Population Mitochondria Different-Phenotype (%) [3]: 89%; Population Mitotic Cells (%) [3]: 60%; Population Normal (%) [3]: 81%; Population Pyknosed Nuclei (%) [3]: 58%; Population Tubulin-Different-Phenotype (%) [3]: 100%; Total Cell Count [3]: 120; Population Apoptotic (%) [4]: 67%; Population Fragmented Nuclei (%) [4]: 20%; Population Healthy Nuclei (%) [4]: 14%; Population Hoechst High Intensity Objects (%) [4]: 10%; Population Membrane Permeable-Phenotype (%) [4]: 38%; Population Mitochondria Different-Phenotype (%) [4]: 46%; Population Mitotic Cells (%) [4]: 32%; Population Normal (%) [4]: 89%; Population Pyknosed Nuclei (%) [4]: 64%; Population Tubulin-Different-Phenotype (%) [4]: 92%; Total Cell Count [4]: 72; Population Apoptotic (%) [5]: 56%; Population Fragmented Nuclei (%) [5]: 16%; Population Healthy Nuclei (%) [5]: 71%; Population Hoechst High Intensity Objects (%) [5]: 7%; Population Membrane Permeable-Phenotype (%) [5]: 2%; Population Mitochondria Different-Phenotype (%) [5]: 26%; Population Mitotic Cells (%) [5]: 43%; Population Normal (%) [5]: 92%; Population Pyknosed Nuclei (%) [5]: 12%; Population Tubulin-Different-Phenotype (%) [5]: 21%; Total Cell Count [5]: 120; Population Apoptotic (%) [6]: 60%; Population Fragmented Nuclei (%) [6]: 15%; Population Healthy Nuclei (%) [6]: 78%; Population Hoechst High Intensity Objects (%) [6]: 1%; Population Membrane Permeable-Phenotype (%) [6]: 3%; Population Mitochondria Different-Phenotype (%) [6]: 19%; Population Mitotic Cells (%) [6]: 40%; Population Normal (%) [6]: 98%; Population Pyknosed Nuclei (%) [6]: 6%; Population Tubulin-Different-Phenotype (%) [6]: 18%; Total Cell Count [6]: 54; Population Apoptotic (%) [7]: 61%; Population Fragmented Nuclei (%) [7]: 26%; Population Membrane Permeable-Phenotype (%) [7]: 53%; Population Mitochondria Different-Phenotype (%) [7]: 86%; Population Mitotic Cells (%) [7]: 38%; Population Pyknosed Nuclei (%) [7]: 64%; Population Tubulin-Different-Phenotype (%) [7]: 93%; Total Cell Count [7]: 135; Population Apoptotic (%) [8]: 75%; Population Fragmented Nuclei (%) [8]: 31%; Population Healthy Nuclei (%) [8]: 9%; Population Hoechst High Intensity Objects (%) [8]: 18%; Population Membrane Permeable-Phenotype (%) [8]: 30%; Population Mitochondria Different-Phenotype (%) [8]: 90%; Population Mitotic Cells (%) [8]: 24%; Population Normal (%) [8]: 81%; Population Pyknosed Nuclei (%) [8]: 59%; Population Tubulin-Different-Phenotype (%) [8]: 90%; Total Cell Count [8]: 79; Population Apoptotic (%) [9]: 38%; Population Fragmented Nuclei (%) [9]: 10%; Population Healthy Nuclei (%) [9]: 76%; Population Hoechst High Intensity Objects (%) [9]: 6%; Population Membrane Permeable-Phenotype (%) [9]: 8%; Population Mitochondria Different-Phenotype (%) [9]: 10%; Population Mitotic Cells (%) [9]: 61%; Population Normal (%) [9]: 93%; Population Pyknosed Nuclei (%) [9]: 12%; Population Tubulin-Different-Phenotype (%) [9]: 16%; Total Cell Count [9]: 121; Population Apoptotic (%) [10]: 40%; Population Fragmented Nuclei (%) [10]: 12%; Population Healthy Nuclei (%) [10]: 82%; Population Hoechst High Intensity Objects (%) [10]: 2%; Population Membrane Permeable-Phenotype (%) [10]: 9%; Population Mitochondria Different-Phenotype (%) [10]: 9%; Population Mitotic Cells (%) [10]: 60%; Population Normal (%) [10]: 97%; Population Pyknosed Nuclei (%) [10]: 4%; Population Tubulin-Different-Phenotype (%) [10]: 11%; Total Cell Count [10]: 49; Population Apoptotic (%) [11]: 91%; Population Fragmented Nuclei (%) [11]: 35%; Population Healthy Nuclei (%) [11]: 7%; Population Hoechst High Intensity Objects (%) [11]: 21%; Population Membrane Permeable-Phenotype (%) [11]: 87%; Population Mitochondria Different-Phenotype (%) [11]: 100%; Population Mitotic Cells (%) [11]: 8%; Population Normal (%) [11]: 78%; Population Pyknosed Nuclei (%) [11]: 56%; Population Tubulin-Different-Phenotype (%) [11]: 100%; Total Cell Count [11]: 174; Population Apoptotic (%) [12]: 89%; Population Fragmented Nuclei (%) [12]: 25%; Population Healthy Nuclei (%) [12]: 5%; Population Hoechst High Intensity Objects (%) [12]: 25%; Population Membrane Permeable-Phenotype (%) [12]: 75%; Population Mitotic Cells (%) [12]: 10%; Population Normal (%) [12]: 74%; Population Pyknosed Nuclei (%) [12]: 68%; Total Cell Count [12]: 120
